Sampled rows, rich in hits. Any-hit rate of the full collection: about 1.8%.
Runt-CBFb FRET: blocks binding of human RUNX1 Runt domain to CBFb; Q01196+Q13951; Cerulean-Runt/Venus-CBFb FRET ratio 530/480, 1 h; inhibition, % at 20 µM; actives 0.46% (n = 220,000);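 active = inhibition over about 50% at 20 µM in the single-dose screen, limit read from the data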;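 note: 0% = DMSO wells and 100% = excess unlabeled CBFb competitor control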
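Assay system: Cerulean-tagged RUNX1 Runt domain (FRET donor) fusion protein / Amount: 100 nM each of Venus-CBFb and Cerulean-Runt domain / Medium: Tris buffer pH 7.5 with salts and BSA / Also added: Venus-CBFb 100 nM / Schedule: 1 h complex formation plus 1 h compound treatment, room temperature / Signal: FRET fluorescence / Read-out: loss of energy transfer signal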
Hck-Nef inh: human Hck-Nef kinase inhibition; actives 0.68% (n = 220,000); inhibition, % at 20 µM; P08631; Recombinant Hck-YEEI plus Nef, Z-Lyte FRET kinase assay;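 active = Hck-Nef kinase inhibition above about 50%, limit read from the data; inactive = inhibition below that limit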;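 note: 0% = DMSO with Hck plus Nef and 100% = Hck alone without Nef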
Target sequence (P08631 whole entry, looked up): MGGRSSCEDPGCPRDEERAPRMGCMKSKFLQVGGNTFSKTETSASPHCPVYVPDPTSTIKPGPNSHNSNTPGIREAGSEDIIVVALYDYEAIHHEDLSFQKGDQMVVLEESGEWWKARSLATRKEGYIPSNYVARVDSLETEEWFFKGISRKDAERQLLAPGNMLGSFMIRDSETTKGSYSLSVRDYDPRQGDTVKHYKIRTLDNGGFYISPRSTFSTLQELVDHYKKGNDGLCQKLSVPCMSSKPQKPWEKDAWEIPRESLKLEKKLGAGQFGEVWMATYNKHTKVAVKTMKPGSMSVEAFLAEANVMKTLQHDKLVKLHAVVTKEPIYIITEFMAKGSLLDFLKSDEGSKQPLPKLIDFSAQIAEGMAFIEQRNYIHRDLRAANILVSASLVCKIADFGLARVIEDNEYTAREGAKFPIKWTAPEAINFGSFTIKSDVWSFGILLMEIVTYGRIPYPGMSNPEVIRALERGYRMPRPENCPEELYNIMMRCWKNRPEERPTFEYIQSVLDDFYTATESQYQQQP
Runt-SMMHC FRET: inhibitors of human RUNX1 Runt domain binding to CBFb-SMMHC. actives 0.74% (n = 220,000). inhibition, % at 20 µM. Cerulean-Runt/Venus-CBFb-SMMHC FRET ratio 530/480, 1 h;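 active = mean inhibition across duplicate retests at 20 µM reaching about 50%, limit read from the data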;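 note: 0% = DMSO wells and 100% = wells with excess untagged CBFb-SMMHC; inhibitors lower the FRET ratio by blocking Runt binding to CBFb-SMMHC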
RanGTP-Impb inh: disruptors of Ran-importin-beta complex formation – biochemical, FRET, CFP-Ran, YFP-importin-beta, homogeneous, primary screen. AID 2216. inhibition, % (concentration not given with the values). actives 1.1% (n = 300,000). cell-free CFP-Ran/YFP-importin-beta FRET ratio;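 active = more than half of the replicate wells show a fall in the fluorescence ratio signal beyond about 16%, limit read from the data, passing the limit was not always enough; inconclusive = exactly half of the replicate wells pass the set limit; inactive = fewer than half of replicates pass the limit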;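 note: 0% = DMSO wells and 100% = Ran loaded with GDP instead of GTP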
Hck Nef conf: confirmation of Hck-Nef kinase inhibitors; shares compounds with Hck-Nef inh; Recombinant Hck-YEEI:Nef, Z-Lyte FRET kinase assay; calls only at 10 µM; actives 28% (n = 1,300); AID 463188;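 active = average inhibition of at least 50%, with Z-scores no higher than 3 in both the phospho-tyrosine peptide and fluorescence counterscreens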
Starred values were filed as active, the others as inactive.

What do the screens show for `Cc1c(C(=O)Oc2ccc(-c3cnc4ccccc4n3)cc2)cccc1[N+](=O)[O-]`?
Runt-CBFb FRET: 15; Hck-Nef inh: 5; Runt-SMMHC FRET: 7; RanGTP-Impb inh: 2

How did O=S(=O)(Nc1ccc(Cl)cn1)c1cccs1 do in these assays?
RanGTP-Impb inh: 0

What do the screens show for `C=CCOc1ccc(Br)cc1/C=C1/SC(=Nc2ccc(C(=O)O)cc2)NC1=O`?
Runt-CBFb FRET: -10; Hck-Nef inh: 59*; Runt-SMMHC FRET: -7; Hck Nef conf: active

What do the screens show for `Cc1cc(=O)oc2cc(OCc3ccc(C(=O)OCC(=O)Nc4ccc(N(C)C)cc4)cc3)ccc12`?
Runt-CBFb FRET: 1; Hck-Nef inh: 147*; Runt-SMMHC FRET: -1; RanGTP-Impb inh: 2; Hck Nef conf: inactive

How did Cc1cccn2c(=O)c3cc(C(=O)NC4CCS(=O)(=O)C4)sc3nc12 (stereo unspecified) do in these assays?
Runt-CBFb FRET: 6; Hck-Nef inh: 19; Runt-SMMHC FRET: 9; RanGTP-Impb inh: 5

How did O=[N+]([O-])c1ccc(OCC(O)CN2CCN(c3ccccc3F)CC2)cc1 (stereo unspecified) do in these assays?
Runt-CBFb FRET: 0; Hck-Nef inh: 1; Runt-SMMHC FRET: -9; RanGTP-Impb inh: 5

What do the screens show for `COc1ccc(NC(=O)C(CC(C)C)NC(=O)C2CCC(C)CC2)c(OC)c1` (stereo unspecified)?
Runt-CBFb FRET: 0; Hck-Nef inh: -1; Runt-SMMHC FRET: 2; RanGTP-Impb inh: -3

Results for CC(C)C1Cc2[nH]c(=O)c(C(=O)O)cc2CO1 (stereo unspecified) ?
Runt-CBFb FRET: -1; Hck-Nef inh: 75*; Runt-SMMHC FRET: -4; RanGTP-Impb inh: 4; Hck Nef conf: inactive

How did CC(=O)c1c(C)[nH]c(C(=O)NCc2ccccc2)c1C do in these assays?
Runt-CBFb FRET: 50*; Hck-Nef inh: 0; Runt-SMMHC FRET: 3; RanGTP-Impb inh: -5

What do the screens show for `COc1cc(NC(=O)CN(C)CCOc2ccccc2)c(C)cc1[N+](=O)[O-]`?
RanGTP-Impb inh: 0

How did Cc1cccc(/C=N\Nc2cn[nH]c(=O)c2Cl)c1 do in these assays?
Runt-CBFb FRET: -1; Hck-Nef inh: 46; Runt-SMMHC FRET: 3; RanGTP-Impb inh: 3

How did CCCn1c(=N)c(C(=O)NC2CCCC2)cc2c(=O)n3cccc(C)c3nc21 do in these assays?
Runt-CBFb FRET: 5; Hck-Nef inh: 187*; Runt-SMMHC FRET: 83*; RanGTP-Impb inh: 198*

What do the screens show for `Cc1cccn2c(=O)c(/C=N/O)c(Nc3ccccc3F)nc12`?
Runt-CBFb FRET: -2; Hck-Nef inh: 70*; Runt-SMMHC FRET: -8; RanGTP-Impb inh: 0; Hck Nef conf: inactive

Results for O=C(Cn1nc(-c2ccc3c(c2)OCCO3)ccc1=O)Nc1ccc(-n2cnnn2)cc1 ?
Runt-CBFb FRET: -1; Hck-Nef inh: 52*; Runt-SMMHC FRET: -10; RanGTP-Impb inh: 1; Hck Nef conf: inactive

What do the screens show for `O=C1NN(c2ccccc2)C(=O)/C1=C\c1coc2ccc(O)cc2c1=O`?
Runt-CBFb FRET: 5; Hck-Nef inh: 71*; Runt-SMMHC FRET: -1; RanGTP-Impb inh: -3; Hck Nef conf: active

How did O=C(OCN1C(=O)c2ccccc2C1=O)c1cccnc1SC(F)F do in these assays?
RanGTP-Impb inh: 0

How did CN(Cc1ccccc1)C(=S)Nc1ccc(OC(F)F)cc1 do in these assays?
Runt-CBFb FRET: 0; Hck-Nef inh: 9; Runt-SMMHC FRET: 0; RanGTP-Impb inh: -1

How did Cc1ccc(/C(O)=C2/C(=O)C(=O)N(CCN3CCOCC3)C2c2ccccn2)cc1 (stereo unspecified) do in these assays?
Runt-CBFb FRET: 9; Hck-Nef inh: 0; Runt-SMMHC FRET: 8; RanGTP-Impb inh: 22*

How did COc1ccc(NC(=O)C(CC(=O)O)Cc2ccc(Cl)cc2)cc1 (stereo unspecified) do in these assays?
RanGTP-Impb inh: 4

How did O=C(Oc1ccc2c(-c3ccccc3)cc(=O)oc2c1)c1cccs1 do in these assays?
Runt-CBFb FRET: -4; Hck-Nef inh: 4; Runt-SMMHC FRET: -5; RanGTP-Impb inh: 0

What do the screens show for `COc1ccc(N2CCN(C(=O)COC(=O)CCOc3ccc(C)cc3)CC2)cc1`?
RanGTP-Impb inh: 0

How did CC(C)CNC(=O)C(=O)N/N=C/c1cccs1 do in these assays?
Runt-CBFb FRET: -2; Hck-Nef inh: 0; Runt-SMMHC FRET: -1; RanGTP-Impb inh: 4

Results for COc1ccc(N=C2NC(=O)/C(=C\C=C\c3ccco3)S2)cc1 ?
Runt-CBFb FRET: 5; Hck-Nef inh: 88*; Runt-SMMHC FRET: -20; RanGTP-Impb inh: 4; Hck Nef conf: active

Results for Fc1ccccc1OCCCCN1CCCCC1 ?
RanGTP-Impb inh: 1

How did Nc1ccc(-c2nc3ccc(N)cc3s2)cc1 do in these assays?
Runt-CBFb FRET: 21; Hck-Nef inh: 61*; Runt-SMMHC FRET: 45; RanGTP-Impb inh: -6; Hck Nef conf: inactive

What do the screens show for `O=C(Nc1cccc(-c2nc3cccnc3s2)c1)c1ccc(Cl)nc1`?
Runt-CBFb FRET: -2; Hck-Nef inh: 87*; Runt-SMMHC FRET: -3; RanGTP-Impb inh: 0; Hck Nef conf: inactive

How did O=C(CSc1nc2ccccc2n1CC(=O)NCc1ccccc1)NCc1ccco1 do in these assays?
Runt-CBFb FRET: -12; Hck-Nef inh: 1; Runt-SMMHC FRET: -29; RanGTP-Impb inh: 6

Results for Cc1ccc(C(=O)Nc2cccc(C(F)(F)F)c2)cc1NC(=O)c1ccno1 ?
Runt-CBFb FRET: 1; Hck-Nef inh: 75*; Runt-SMMHC FRET: 0; RanGTP-Impb inh: 4; Hck Nef conf: active

Results for Cc1ccccc1N1CCN(C2CCCN(C(=O)CCc3c(C)noc3C)C2)CC1 (stereo unspecified) ?
RanGTP-Impb inh: 4

How did Cc1ccc(S(=O)(=O)NC(=O)COc2ccccc2C)c(C)c1 do in these assays?
RanGTP-Impb inh: -2

What do the screens show for `CCN1CCN(c2nc3c(C)cccn3c(=O)c2/C=C(\C#N)S(=O)(=O)c2ccccc2)CC1`?
Runt-CBFb FRET: -46; Hck-Nef inh: -22; Runt-SMMHC FRET: -74; RanGTP-Impb inh: -28

What do the screens show for `COc1cc(OC)c(/C=N/NC(=O)c2ccc(NC(C)=O)cc2)cc1Br`?
Runt-CBFb FRET: 2; Hck-Nef inh: 55*; Runt-SMMHC FRET: 3; RanGTP-Impb inh: 0; Hck Nef conf: inactive

What do the screens show for `Cc1ccc(C(=O)Nc2cccc(C(F)(F)F)c2)cc1Nc1ncnc2nc[nH]c12`?
Runt-CBFb FRET: -1; Hck-Nef inh: 55*; Runt-SMMHC FRET: 3; RanGTP-Impb inh: 0; Hck Nef conf: inactive
